How the values were obtained:
Assay type in all cases: functional
Aspergillus fumigatus [1] = assay: Antifungal activity against Aspergillus fumigatus at a concentration of 2 mg/mL in MeOH; Zone: very hazy
Method in brief: (§1)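 Standard agar-well diffusion on Sabouraud agar bioassay plates, seeded with C. albicans strain IV or A. fumigatus strain AF-1. Read-out is the inhibition zone produced around the well. Zone appearance is scored as hazy, very hazy, hazy diffused or very hazy diffused, and judged against the zone of the parent mulundocandin.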

Aspergillus fumigatus [2] = assay: Antifungal activity against Aspergillus fumigatus at a concentration of 5 mg/mL in MeOH; Zone: hazy diffused; method in brief: as §1
Candida albicans [3] = assay: Antifungal activity against Candida albicans at a concentration of 1 mg/mL in MeOH; method in brief: as §1
Candida albicans [4] = assay: Antifungal activity against Candida albicans at a concentration of 5 mg/mL in MeOH; method in brief: as §1
Aspergillus fumigatus [5] = assay: Antifungal activity against Aspergillus fumigatus at a concentration of 2 mg/mL in MeOH; Zone: hazy diffused; method in brief: as §1
Candida albicans [6] = assay: Antifungal activity against Candida albicans at an intraperitoneal dose of 20 mg/kg twice a day for 6 days in mice
Method in brief: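 Swiss mice were infected with C. albicans and treated intraperitoneally at 20 mg/kg ×6, b.i.d. Kidneys were homogenized and the approximate CFU per gm kidney was counted. Comparator groups were the parent compound, fluconazole and untreated infected controls.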

Aspergillus fumigatus [7] = assay: Antifungal activity against Aspergillus fumigatus at a concentration of 2 mg/mL in MeOH; Zone: very hazy diffused; method in brief: as §1
Candida albicans [8] = assay: Antifungal activity against Candida albicans at an intraperitoneal dose of 20 mg/kg twice a day for 6 days in mice in experiment 1
Method in brief: (§2)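 Swiss mice infected with C. albicans; compounds given intraperitoneally at 20 mg/kg, ×6, b.i.d. Kidneys homogenized and colony-forming units counted per gram of kidney (approximate). Untreated infected control group included; fluconazole at the same dose used as standard.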

Aspergillus fumigatus [9] = assay: Antifungal activity against Aspergillus fumigatus at a concentration of 1.1 mg/mL in MeOH; Zone: hazy diffused; method in brief: as §1
Candida albicans [10] = assay: Antifungal activity against Candida albicans at a concentration of 0.1 mg/mL in MeOH; method in brief: as §1
Candida albicans [11] = assay: Antifungal activity against Candida albicans at an intraperitoneal dose of 20 mg/kg twice a day for 6 days in mice in experiment 2; method in brief: as §2
Candida albicans [12] = assay: Antifungal activity against Candida albicans at a concentration of 1.1 mg/mL in MeOH; method in brief: as §1
Aspergillus fumigatus [13] = assay: Antifungal activity against Aspergillus fumigatus at a concentration of 1 mg/mL in MeOH; Zone: hazy; method in brief: as §1
Candida albicans [14] = assay: Antifungal activity against Candida albicans at a concentration of 1 mg/mL in MeOH; Zone: hazy; method in brief: as §1
Aspergillus fumigatus [15] = assay: Antifungal activity against Aspergillus fumigatus at a concentration of 5 mg/mL in MeOH; Zone: hazy; method in brief: as §1
Aspergillus fumigatus [16] = assay: Antifungal activity against Aspergillus fumigatus at a concentration of 2 mg/mL in MeOH; Zone: hazy; method in brief: as §1
Aspergillus fumigatus [17] = assay: Antifungal activity against Aspergillus fumigatus at a concentration of 5 mg/mL in MeOH; Zone: very hazy diffused; method in brief: as §1
Aspergillus fumigatus [18] = assay: Antifungal activity against Aspergillus fumigatus at a concentration of 2 mg/mL in MeOH; Zone: diffused; method in brief: as §1
Candida albicans [19] = assay: Antifungal activity against Candida albicans at a concentration of 2 mg/mL in MeOH; Zone: hazy; method in brief: as §1

Row | SMILES | Zone size (Aspergillus fumigatus [2]) | Zone size (Candida albicans [3]) | Zone size (Candida albicans [4]) | Zone size (Aspergillus fumigatus [5]) | other results
1 | CCC(C)CCCCCCCCCCC(=O)N[C@@H]1C[C@@H](O)C(S(=O)(=O)CC(=O)OC)NC(=O)[C@@H]2[C@@H](O)[C@@H](C)CN2C(=O)C(CO)NC(=O)C([C@@H](O)[C@H](O)c2ccc(O)cc2)NC(=O)[C@@H]2C[C@@H](O)CN2C(=O)C(C(C)O)NC1=O (some centres undefined) | 29 mm | 20 mm | 26 mm |  | Zone size (Aspergillus fumigatus [1]): 24 mm
2 | CCC(C)CCCCCCCCCCC(=O)N[C@@H]1C[C@@H](O)C(O)NC(=O)[C@@H]2[C@@H](O)[C@@H](C)CN2C(=O)[C@H](CO)NC(=O)[C@H]([C@@H](O)Cc2ccc(O)cc2)NC(=O)[C@@H]2C[C@@H](O)CN2C(=O)[C@H]([C@@H](C)O)NC1=O (some centres undefined) |  | 30 mm |  | 30 mm | Approximate colony formation unit (Candida albicans [6]): 180000000 (g kidney)-1
3 | CCC(C)CCCCCCCCCCC(=O)N[C@@H]1C[C@@H](O)CNC(=O)[C@@H]2[C@@H](O)[C@@H](C)CN2C(=O)[C@H](CO)NC(=O)[C@H]([C@@H](O)C(O)c2ccc(O)cc2)NC(=O)[C@@H]2C[C@@H](O)CN2C(=O)[C@H]([C@@H](C)O)NC1=O (some centres undefined) | 25 mm | 25 mm | 29 mm | 23 mm | 
4 | CCC(C)CCCCCCCCCCC(=O)N[C@@H]1C[C@@H](O)[C@H](O)NC(=O)[C@@H]2[C@@H](O)[C@@H](C)CN2C(=O)[C@H](CO)NC(=O)[C@H]([C@@H](O)[C@H](O)c2ccc(O)cc2)NC(=O)[C@@H]2C[C@@H](O)CN2C(=O)[C@H]([C@@H](C)O)NC1=O (some centres undefined) |  |  |  |  | Zone size (Aspergillus fumigatus [7]): 35 mm; Approximate colony formation unit (Candida albicans [8]): 150000000 (g kidney)-1; Zone size (Aspergillus fumigatus [9]): 29 mm; Zone size (Candida albicans [10]): 24 mm; Approximate colony formation unit (Candida albicans [11]): 12500000 (g kidney)-1; Zone size (Candida albicans [12]): 29 mm
5 | CCC(C)CCCCCCCCCCC(=O)N[C@@H]1C[C@@H](O)CNC(=O)[C@@H]2[C@@H](O)[C@@H](C)CN2C(=O)[C@H](CO)NC(=O)[C@H]([C@@H](O)Cc2ccc(O)cc2)NC(=O)[C@@H]2C[C@@H](O)CN2C(=O)[C@H]([C@@H](C)O)NC1=O (some centres undefined) | 35 mm |  | 38 mm | 30 mm | Zone size (Aspergillus fumigatus [13]): 25 mm; Approximate colony formation unit (Candida albicans [6]): 7700000 (g kidney)-1; Zone size (Candida albicans [14]): 24 mm
6 | CCC(C)CCCCCCCCCCC(=O)N[C@@H]1C[C@H](O)C(C#N)NC(=O)[C@@H]2[C@@H](O)[C@@H](C)CN2C(=O)[C@H](CO)NC(=O)[C@H]([C@@H](O)[C@H](O)c2ccc(O)cc2)NC(=O)[C@@H]2C[C@@H](O)CN2C(=O)[C@H]([C@@H](C)O)NC1=O (some centres undefined) | 27 mm | 19 mm | 25 mm | 20 mm | 
7 | CCC(C)CCCCCCCCCCC(=O)N[C@@H]1C[C@@H](O)[C@H](OCc2ccccc2)NC(=O)[C@@H]2[C@@H](O)[C@@H](C)CN2C(=O)C(CO)NC(=O)C([C@@H](O)Cc2ccc(O)cc2)NC(=O)[C@@H]2C[C@@H](O)CN2C(=O)C(C(C)O)NC1=O (some centres undefined) | 18 mm |  | 17 mm | 15 mm | 
8 | CCC(C)CCCCCCCCCCC(=O)N[C@@H]1C[C@@H](O)C(OCc2ccccc2)NC(=O)[C@@H]2[C@@H](O)[C@@H](C)CN2C(=O)C(CO)NC(=O)C([C@@H](O)[C@H](O)c2ccc(O)cc2)NC(=O)[C@@H]2C[C@@H](O)CN2C(=O)C(C(C)O)NC1=O (some centres undefined) |  |  | 16 mm |  | Zone size (Aspergillus fumigatus [15]): 26 mm; Zone size (Aspergillus fumigatus [16]): 24 mm
9 | CCC(C)CCCCCCCCCCC(=O)N[C@@H]1C[C@@H](O)C(c2ccc(OC)c(OC)c2)NC(=O)[C@@H]2[C@@H](O)[C@@H](C)CN2C(=O)C(CO)NC(=O)C([C@@H](O)[C@H](O)c2ccc(O)cc2)NC(=O)[C@@H]2C[C@@H](O)CN2C(=O)C(C(C)O)NC1=O (some centres undefined) | 32 mm | 24 mm | 29 mm | 30 mm | 
10 | CCC(C)CCCCCCCCCCC(=O)N[C@@H]1C[C@@H](O)C(OC)NC(=O)[C@@H]2[C@@H](O)[C@@H](C)CN2C(=O)C(CO)NC(=O)C([C@@H](O)[C@H](O)c2ccc(O)cc2)NC(=O)[C@@H]2C[C@@H](O)CN2C(=O)C(C(C)O)NC1=O (some centres undefined) |  | 25 mm | 27 mm |  | Zone size (Aspergillus fumigatus [17]): 35 mm; Zone size (Aspergillus fumigatus [18]): 37 mm; Zone size (Aspergillus fumigatus [16]): 24 mm; Zone size (Candida albicans [19]): 26 mm
11 | CCC(C)CCCCCCCCCCC(=O)N[C@@H]1C[C@@H](O)C(CN)NC(=O)[C@@H]2[C@@H](O)[C@@H](C)CN2C(=O)C(CO)NC(=O)C([C@@H](O)[C@H](O)c2ccc(O)cc2)NC(=O)[C@@H]2C[C@@H](O)CN2C(=O)C(C(C)O)NC1=O (some centres undefined) | 25 mm | 22 mm | 25 mm | 23 mm | 
12 | OC(Cn1cncn1)(Cn1cncn1)c1ccc(F)cc1F [FLUCONAZOLE] |  |  |  |  | Approximate colony formation unit (Candida albicans [8]): 380000 (g kidney)-1; Approximate colony formation unit (Candida albicans [11]): 10000 (g kidney)-1

Source: ChEMBL document CHEMBL1147582, “Approaches towards the stabilization of hemiaminal function at ornithine unit of mulundocandin” (2004)
